# Measured values published in ChEMBL document CHEMBL3864121, “Development of ebsulfur analogues as potent antibacterials against methicillin-resistant Staphylococcus aureus” (Bioorg Med Chem, 2016).
# Experiments:
# Staphylococcus aureus [1] = assay: Antibacterial activity against methicillin-resistant Staphylococcus aureus 2 measured after overnight incubation by broth double-dilution method; format: functional
# Method in brief: (§1)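 MIC by broth double-dilution in liquid Mueller-Hinton medium. Values are reported in µg/mL.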
# Staphylococcus aureus [2] = assay: Antibacterial activity against methicillin-resistant Staphylococcus aureus G14 measured after overnight incubation by broth double-dilution method; format: functional; method in brief: as §1
# Staphylococcus aureus [3] = assay: Antibacterial activity against methicillin-resistant Staphylococcus aureus USA600 measured after overnight incubation by broth double-dilution method; format: functional; method in brief: as §1
# Staphylococcus aureus [4] = assay: Antibacterial activity against methicillin-resistant Staphylococcus aureus BRS3 measured after overnight incubation by broth double-dilution method; format: functional; method in brief: as §1
# Staphylococcus aureus [5] = assay: Antibacterial activity against methicillin-resistant Staphylococcus aureus G12 measured after overnight incubation by broth double-dilution method; format: functional; method in brief: as §1
# [6] = test system: Mycolicibacterium smegmatis; assay: Antibacterial activity against Mycobacterium smegmatis MC2-155 measured after overnight incubation by broth double-dilution method; format: functional; conditions: str. MC2 155; method in brief: as §1
# Staphylococcus aureus [7] = assay: Antibacterial activity against methicillin-resistant Staphylococcus aureus G1 measured after overnight incubation by broth double-dilution method; format: functional; method in brief: as §1
# Staphylococcus aureus [8] = assay: Antibacterial activity against methicillin-resistant Staphylococcus aureus NRS4 measured after overnight incubation by broth double-dilution method; format: functional; method in brief: as §1
# Staphylococcus aureus [9] = assay: Antibacterial activity against methicillin-resistant Staphylococcus aureus C2 measured after overnight incubation by broth double-dilution method; format: functional; method in brief: as §1
# Listeria monocytogenes = assay: Antibacterial activity against Listeria monocytogenes ATCC 19115 measured after overnight incubation by broth double-dilution method; format: functional
# Method in brief: (§2)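 MIC by broth double-dilution in Mueller-Hinton medium. Re-testing at the time-kill inoculum used 1×10^6 CFU/mL.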
# Staphylococcus aureus [10] = assay: Antibacterial activity against methicillin-resistant Staphylococcus aureus C7 measured after overnight incubation by broth double-dilution method; format: functional; method in brief: as §1
# Staphylococcus aureus [11] = assay: Antibacterial activity against methicillin-resistant Staphylococcus aureus USA200 measured after overnight incubation by broth double-dilution method; format: functional; method in brief: as §1
# Enterococcus = assay: Antibacterial activity against Vancomycin-resistant Enterococcus measured after overnight incubation by broth double-dilution method; format: functional; method in brief: as §1
# Staphylococcus aureus [12] = assay: Antibacterial activity against methicillin-resistant Staphylococcus aureus C19 measured after overnight incubation by broth double-dilution method; format: functional; method in brief: as §1
# Staphylococcus aureus [13] = assay: Antibacterial activity against methicillin-resistant Staphylococcus aureus S22 measured after overnight incubation by broth double-dilution method; format: functional; method in brief: as §1
# Staphylococcus aureus [14] = assay: Antibacterial activity against methicillin-resistant Staphylococcus aureus USA300 measured after overnight incubation by broth double-dilution method; format: functional; method in brief: as §1
# Enterococcus faecalis [15] = assay: Antibacterial activity against Enterococcus faecalis ATCC 49533 measured after overnight incubation by broth double-dilution method; format: functional; method in brief: as §2
# [16] = Solubility of compound in Muller-Hinton medium; format: physicochemical
# Staphylococcus aureus [17] = assay: Antibacterial activity against methicillin-resistant Staphylococcus aureus S14 measured after overnight incubation by broth double-dilution method; format: functional; method in brief: as §1
# [18] = test system: Staphylococcus epidermidis; assay: Antibacterial activity against Staphylococcus epidermidis ATCC 35984 measured after overnight incubation by broth double-dilution method; format: functional; conditions: RP62A; method in brief: as §2
# Staphylococcus aureus [19] = assay: Antibacterial activity against methicillin-sensitive Staphylococcus aureus ATCC 25923 measured after overnight incubation by broth double-dilution method; format: functional; method in brief: as §1
# Staphylococcus aureus [20] = assay: Antibacterial activity against methicillin-resistant Staphylococcus aureus G6 measured after overnight incubation by broth double-dilution method; format: functional; method in brief: as §1
# Enterococcus faecalis [21] = assay: Antibacterial activity against Enterococcus faecalis ATCC 29212 measured after overnight incubation by broth double-dilution method; format: functional; method in brief: as §2
# Staphylococcus aureus [22] = assay: Antibacterial activity against methicillin-resistant Staphylococcus aureus USA100 measured after overnight incubation by broth double-dilution method; format: functional; method in brief: as §1
# Enterococcus faecium = assay: Antibacterial activity against Enterococcus faecium BM4105-RF measured after overnight incubation by broth double-dilution method; format: functional; method in brief: as §1
# Staphylococcus aureus [23] = assay: Antibacterial activity against methicillin-resistant Staphylococcus aureus C1 measured after overnight incubation by broth double-dilution method; format: functional; method in brief: as §1
# Staphylococcus aureus [24] = assay: Antibacterial activity against methicillin-resistant Staphylococcus aureus S17 measured after overnight incubation by broth double-dilution method; format: functional; method in brief: as §1
# Staphylococcus aureus [25] = assay: Antibacterial activity against methicillin-resistant Staphylococcus aureus C16 measured after overnight incubation by broth double-dilution method; format: functional; method in brief: as §1
# Staphylococcus aureus [26] = assay: Antibacterial activity against methicillin-resistant Staphylococcus aureus ATCC 33591 measured after overnight incubation by broth double-dilution method; format: functional; method in brief: as §1
# Staphylococcus aureus [27] = assay: Antibacterial activity against methicillin-sensitive Staphylococcus aureus ATCC 29213 measured after overnight incubation by broth double-dilution method; format: functional; method in brief: as §1
# Staphylococcus aureus [28] = assay: Antibacterial activity against methicillin-resistant Staphylococcus aureus S24 measured after overnight incubation by broth double-dilution method; format: functional; method in brief: as §1
# Staphylococcus aureus [29] = assay: Antibacterial activity against methicillin-resistant Staphylococcus aureus C14 measured after overnight incubation by broth double-dilution method; format: functional; method in brief: as §1
# Staphylococcus aureus [30] = assay: Antibacterial activity against methicillin-resistant Staphylococcus aureus NRS77 measured after overnight incubation by broth double-dilution method; format: functional; method in brief: as §1
# Staphylococcus aureus [31] = assay: Antibacterial activity against methicillin-sensitive Staphylococcus aureus ATCC 6538 measured after overnight incubation by broth double-dilution method; format: functional; method in brief: as §1
# Staphylococcus aureus [32] = assay: Antibacterial activity against methicillin-resistant Staphylococcus aureus NRS51 measured after overnight incubation by broth double-dilution method; format: functional; method in brief: as §1
# Staphylococcus aureus [33] = assay: Antibacterial activity against methicillin-resistant Staphylococcus aureus 1 measured after overnight incubation by broth double-dilution method; format: functional; method in brief: as §1
smiles,measurement,setting,value
O=c1c2ccccc2sn1-c1ccccn1,MIC,Staphylococcus aureus [1],7.8 µg/mL
same,MIC,Staphylococcus aureus [2],7.8 µg/mL
same,MIC,Staphylococcus aureus [3],15.6 µg/mL
same,MIC,Staphylococcus aureus [4],15.6 µg/mL
same,MIC,Staphylococcus aureus [5],7.8 µg/mL
same,MIC,[6],7.8 µg/mL
same,MIC,Staphylococcus aureus [7],7.8 µg/mL
same,MIC,Staphylococcus aureus [8],15.6 µg/mL
same,MIC,Staphylococcus aureus [9],7.8 µg/mL
same,MIC,Listeria monocytogenes,7.8 µg/mL
same,MIC,Staphylococcus aureus [10],7.8 µg/mL
same,MIC,Staphylococcus aureus [11],7.8 µg/mL
same,MIC,Enterococcus,7.8 µg/mL
same,MIC,Staphylococcus aureus [12],7.8 µg/mL
same,MIC,Staphylococcus aureus [13],7.8 µg/mL
same,MIC,Staphylococcus aureus [14],7.8 µg/mL
same,MIC,Enterococcus faecalis [15],> 125 µg/mL
same,solubility,[16],Soluble
same,MIC,Staphylococcus aureus [17],2 µg/mL
same,MIC,[18],3.9 µg/mL
same,MIC,Staphylococcus aureus [19],7.8 µg/mL
same,MIC,Staphylococcus aureus [20],7.8 µg/mL
same,MIC,Enterococcus faecalis [21],> 125 µg/mL
same,MIC,Staphylococcus aureus [22],7.8 µg/mL
same,MIC,Enterococcus faecium,> 125 µg/mL
same,MIC,Staphylococcus aureus [23],3.9 µg/mL
same,MIC,Staphylococcus aureus [24],7.8 µg/mL
same,MIC,Staphylococcus aureus [25],7.8 µg/mL
same,MIC,Staphylococcus aureus [26],3.9 µg/mL
same,MIC,Staphylococcus aureus [27],7.8 µg/mL
same,MIC,Staphylococcus aureus [28],7.8 µg/mL
same,MIC,Staphylococcus aureus [29],7.8 µg/mL
same,MIC,Staphylococcus aureus [30],15.6 µg/mL
same,MIC,Staphylococcus aureus [31],7.8 µg/mL
same,MIC,Staphylococcus aureus [32],7.8 µg/mL
same,MIC,Staphylococcus aureus [33],15.6 µg/mL
